≈ marks a conversion by molar mass, not a printed value.
How the values were obtained:
[1] = Growth inhibition of CHOK1 cells assessed as mitochondrial activity measured after 72 hrs by MTT assay; format: functional, cell-based; details: Cricetulus griseus, CHO-K1, 72 h
How it was run: (§1)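 Seeded 20000 cells/well in DMEM+glutamax, NEAA, P/S, FBS; after 1 day treated 1, 5, 10, 25 μM in serum-free medium (DMSO under 0.1%) for 3 days. MTT (5 mg/ml in PBS) 2 h at 37 °C, 10% CO2 in dark; formazan dissolved in DMSO, absorbance 570 nm; triplicate; IC50 derived.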

[2] = Growth inhibition of differentiated human Caco2 cells measured after 72 hrs by SRB assay; format: cell-based; details: Caco-2, 72 h
How it was run: (§2)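 20000 cells/well treated after 1 day at 1, 5, 10, 25 μM, serum-free, for 3 days. Fixed with 50% TCA 1 h at 4 °C, stained 30 min with 0.4% sulforhodamine B in 1% acetic acid, rinsed with 1% acetic acid, dye dissolved in 10 mM Tris, absorbance 490 nm; triplicate; IC50 derived.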

Caco-2 [3] = assay: Effect on oxidative stress in undifferentiated human Caco2 cells assessed as intracellular ROS level at 10 uM after overnight incubation by DCFH-DA staining based fluorescence assay relative to control; format: functional
How it was run: (§3)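 Cells grown in DMEM+glutamax, 1% NEAA, 1% P/S, 10% FBS; seeded 20000/well, treated at confluency overnight in serum-free medium, DMSO under 0.1% final. Loaded with 20 μM DCFH-DA 30 min at 37 °C, 10% CO2; washed, phenol red-free medium 1 h, then serum-free medium; fluorescence ex 485/em 535 nm. Percent of untreated; two-tailed unequal-variance t-test, n≥6.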

[4] = Growth inhibition of human HT-29 cells measured after 72 hrs by SRB assay; format: functional, cell-based; details: HT-29, 72 h; how it was run: as §2
[5] = Growth inhibition of undifferentiated human Caco2 cells measured after 72 hrs by SRB assay; format: functional, cell-based; details: Caco-2, 72 h; how it was run: as §2
[6] = Growth inhibition of undifferentiated human Caco2 cells assessed as mitochondrial activity measured after 72 hrs by MTT assay; format: functional, cell-based; details: Caco-2, 72 h; how it was run: as §1
[7] = Growth inhibition of human EAhy926 cells measured after 72 hrs by SRB assay; format: cell-based; details: EA.hy 926, 72 h; how it was run: as §2
[8] = Solubility of the compound in serum-free DMEM assessed as compound concentration required for crystal formation measured after 1 day by microscopic analysis; format: physicochemical; details: 24 h
How it was run: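 Compound at 0, 0.5, 1, 5, 10, 25 and 50 μM in serum-free DMEM incubated 1 day at 37 °C, 10% CO2, then examined for crystal formation.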

HT-29 [9] = assay: Effect on oxidative stress in human HT-29 cells assessed as intracellular ROS level at 1 uM after overnight incubation by DCFH-DA staining based fluorescence assay relative to control; format: functional; how it was run: as §3
HT-29 [10] = assay: Effect on oxidative stress in human HT-29 cells assessed as intracellular ROS level at 10 uM after overnight incubation by DCFH-DA staining based fluorescence assay relative to control; format: functional; how it was run: as §3
[11] = Growth inhibition of differentiated human Caco2 cells assessed as mitochondrial activity measured after 72 hrs by MTT assay; format: cell-based; details: Caco-2, 72 h; how it was run: as §1
[12] = Growth inhibition of CHOK1 cells measured after 72 hrs by SRB assay; format: functional, cell-based; details: Cricetulus griseus, CHO-K1, 72 h; how it was run: as §2
[13] = Antioxidant activity assessed as inhibition of DPPH radical activity at 1 uM measured after 30 mins under dark conditions by spectrophotometric analysis relative to control; format: functional
[14] = Growth inhibition of human EAhy926 cells assessed as mitochondrial activity measured after 72 hrs by MTT assay; format: cell-based; details: EA.hy 926, 72 h; how it was run: as §1
EA.hy 926 [15] = assay: Effect on oxidative stress in human EAhy926 cells assessed as intracellular ROS level at 10 uM after overnight incubation by DCFH-DA staining based fluorescence assay relative to control; format: functional; how it was run: as §3
Caco-2 [16] = assay: Effect on oxidative stress in undifferentiated human Caco2 cells assessed as intracellular ROS level at 1 uM after overnight incubation by DCFH-DA staining based fluorescence assay relative to control; format: functional; how it was run: as §3
CHO [17] = assay: Effect on oxidative stress in CHO cells assessed as intracellular ROS level at 1 uM after overnight incubation by DCFH-DA staining based fluorescence assay relative to control; format: functional, Cricetulus griseus; how it was run: as §3
CHO [18] = assay: Effect on oxidative stress in CHO cells assessed as intracellular ROS level at 10 uM after overnight incubation by DCFH-DA staining based fluorescence assay relative to control; format: functional, Cricetulus griseus; how it was run: as §3
[19] = Growth inhibition of human HT-29 cells assessed as mitochondrial activity measured after 72 hrs by MTT assay; format: functional, cell-based; details: HT-29, 72 h; how it was run: as §1
[20] = Antioxidant activity assessed as trolox equivalent of ferric ion reducing activity using Fe3+-TPTZ by measuring Fe2+-TPTZ formation after 4 mins by UV-vis spectrophotometry based FRAP assay; format: functional
How it was run: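 FRAP reagent: 300 mM acetate buffer, 10 mM TPTZ in ethanol and 20 mM FeCl3 (in dilute HCl) combined 10:1:1, TPTZ and iron freshly made. Sample mixed 1:9 with reagent; absorbance 593 nm after 4 min. Expressed as trolox equivalents per μM from slope of linear plot versus analog concentration.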

EA.hy 926 [21] = assay: Effect on oxidative stress in human EAhy926 cells assessed as intracellular ROS level at 1 uM after overnight incubation by DCFH-DA staining based fluorescence assay relative to control; format: functional; how it was run: as §3

## CC(=O)Oc1ccc(/C=C/C(=O)/C=C(/C=C/c2ccc(OC(C)=O)cc2)NCC(C)C)cc1
[1]
  IC50: > 25 µM
[2]
  IC50: > 25 µM
Caco-2 [3]
  Activity: 85%
[4]
  IC50: 22.6 µM
[5]
  IC50: > 25 µM
[6]
  IC50: > 25 µM
[7]
  IC50: > 25 µM
[8]
  solubility: 25 µM (≈ 11.2 µg/mL)
HT-29 [9]
  Activity: 92%
HT-29 [10]
  Activity: 99%
[11]
  IC50: > 25 µM
[12]
  IC50: > 25 µM
[13]
  inhibition: 0%
[14]
  IC50: > 25 µM
EA.hy 926 [15]
  Activity: 53%
Caco-2 [16]
  Activity: 102%
CHO [17]
  Activity: 152%
CHO [18]
  Activity: 142%
[19]
  IC50: 13.7 µM
[20]
  Activity: 0.01 µMequiv/µM
EA.hy 926 [21]
  Activity: 60%

## O=C(/C=C/c1ccc(O)cc1)CC(=O)/C=C/c1ccc(O)cc1 [BISDEMETHOXYCURCUMIN]
[1]
  IC50: > 25 µM
[2]
  IC50: > 25 µM
Caco-2 [3]
  Activity: 83%
[4]
  IC50: > 25 µM
[5]
  IC50: > 25 µM
[6]
  IC50: > 25 µM
[7]
  IC50: > 25 µM
[8]
  solubility: 25 µM (≈ 7.71 µg/mL)
HT-29 [9]
  Activity: 75%
HT-29 [10]
  Activity: 69%
[11]
  IC50: > 25 µM
[12]
  IC50: > 25 µM
[13]
  inhibition: 0.02%
[14]
  IC50: > 25 µM
EA.hy 926 [15]
  Activity: 103%
Caco-2 [16]
  Activity: 98%
CHO [17]
  Activity: 101%
CHO [18]
  Activity: 105%
[19]
  IC50: > 25 µM
[20]
  Activity: 0.28 µMequiv/µM
EA.hy 926 [21]
  Activity: 92%

## COc1cc(/C=C/C(=O)/C=C(/C=C/c2ccc(O)c(OC)c2)NC2CCCCC2)ccc1O
[1]
  IC50: 24.7 µM
[2]
  IC50: > 25 µM
Caco-2 [3]
  Activity: 63%
[4]
  IC50: > 25 µM
[5]
  IC50: 5.1 µM
[6]
  IC50: > 25 µM
[7]
  IC50: > 25 µM
[8]
  solubility: 25 µM (≈ 11.2 µg/mL)
HT-29 [9]
  Activity: 80%
HT-29 [10]
  Activity: 74%
[11]
  IC50: > 25 µM
[12]
  IC50: > 25 µM
[13]
  inhibition: 0.13%
[14]
  IC50: > 25 µM
EA.hy 926 [15]
  Activity: 191%
Caco-2 [16]
  Activity: 88%
CHO [17]
  Activity: 137%
CHO [18]
  Activity: 122%
[19]
  IC50: > 25 µM
[20]
  Activity: 0.83 µMequiv/µM
EA.hy 926 [21]
  Activity: 91%

## O=C(/C=C(/C=C/c1ccc(O)cc1)NC1CCCCC1)/C=C/c1ccc(O)cc1
[1]
  IC50: 9.2 µM
[2]
  IC50: > 25 µM
Caco-2 [3]
  Activity: 82%
[4]
  IC50: 5.9 µM
[5]
  IC50: 6.9 µM
[6]
  IC50: 7.8 µM
[7]
  IC50: 4.2 µM
[8]
  solubility: 5 µM (≈ 1.95 µg/mL)
HT-29 [9]
  Activity: 77%
HT-29 [10]
  Activity: 80%
[11]
  IC50: > 25 µM
[12]
  IC50: 11.6 µM
[13]
  inhibition: 0.03%
[14]
  IC50: 3.3 µM
EA.hy 926 [15]
  Activity: 299%
Caco-2 [16]
  Activity: 97%
CHO [17]
  Activity: 111%
CHO [18]
  Activity: 150%
[19]
  IC50: 4 µM
[20]
  Activity: 0.56 µMequiv/µM
EA.hy 926 [21]
  Activity: 129%

## COc1cc(/C=C/C(=O)/C=C(/C=C/c2ccc(OC(C)=O)c(OC)c2)NCC(C)C)ccc1OC(C)=O
[1]
  IC50: > 25 µM
[2]
  IC50: > 25 µM
Caco-2 [3]
  Activity: 77%
[4]
  IC50: > 25 µM
[5]
  IC50: > 25 µM
[6]
  IC50: > 25 µM
[7]
  IC50: > 25 µM
[8]
  solubility: 5 µM (≈ 2.54 µg/mL)
HT-29 [9]
  Activity: 95%
HT-29 [10]
  Activity: 96%
[11]
  IC50: > 25 µM
[12]
  IC50: > 25 µM
[13]
  inhibition: 0%
[14]
  IC50: > 25 µM
EA.hy 926 [15]
  Activity: 240%
Caco-2 [16]
  Activity: 96%
CHO [17]
  Activity: 111%
CHO [18]
  Activity: 111%
[19]
  IC50: > 25 µM
[20]
  Activity: 0.04 µMequiv/µM
EA.hy 926 [21]
  Activity: 104%

## CC(C)CNC(=C\C(=O)/C=C/c1ccc(O)cc1)/C=C/c1ccc(O)cc1
[1]
  IC50: 17.9 µM
[2]
  IC50: > 25 µM
Caco-2 [3]
  Activity: 82%
[4]
  IC50: 22.5 µM
[5]
  IC50: 18.5 µM
[6]
  IC50: 23 µM
[7]
  IC50: > 25 µM
[8]
  solubility: 25 µM (≈ 9.09 µg/mL)
HT-29 [9]
  Activity: 77%
HT-29 [10]
  Activity: 75%
[11]
  IC50: > 25 µM
[12]
  IC50: 23.7 µM
[13]
  inhibition: 0.02%
[14]
  IC50: > 25 µM
EA.hy 926 [15]
  Activity: 119%
Caco-2 [16]
  Activity: 100%
CHO [17]
  Activity: 109%
CHO [18]
  Activity: 97%
[19]
  IC50: 20.1 µM
[20]
  Activity: 0.19 µMequiv/µM
EA.hy 926 [21]
  Activity: 100%

## CCC(C)NC(=C\C(=O)/C=C/c1ccc(OC(C)=O)c(OC)c1)/C=C/c1ccc(OC(C)=O)c(OC)c1 (configuration not stated)
[1]
  IC50: > 25 µM
[2]
  IC50: > 25 µM
Caco-2 [3]
  Activity: 86%
[4]
  IC50: > 25 µM
[5]
  IC50: 24 µM
[6]
  IC50: > 25 µM
[7]
  IC50: > 25 µM
[8]
  solubility: 5 µM (≈ 2.54 µg/mL)
HT-29 [9]
  Activity: 92%
HT-29 [10]
  Activity: 89%
[11]
  IC50: > 25 µM
[12]
  IC50: > 25 µM
[13]
  inhibition: 0%
[14]
  IC50: > 25 µM
EA.hy 926 [15]
  Activity: 105%
Caco-2 [16]
  Activity: 95%
CHO [17]
  Activity: 88%
CHO [18]
  Activity: 92%
[19]
  IC50: > 25 µM
[20]
  Activity: 0 µMequiv/µM
EA.hy 926 [21]
  Activity: 68%

Source: ChEMBL document CHEMBL3872222, “Synthesis of novel curcuminoids accommodating a central β-enaminone motif and their impact on cell growth and oxidative stress” (Eur J Med Chem, 2016)
